Several values for one entry are separate records, joined by “and”; a condition that tells them apart may be missing. Equal values may be shown once.
System: HEK-293T
Assay: Multiplex assay against HEK293T
Format: toxicity, cell-based
Details: human, number of replicates 2
Method in brief: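 Live cells were stained at seeding with Hoechst33342, BioTracker Green Microtubule Cytoskeleton Dye, MitoTracker Red and Annexin V Alexa Fluor 680, then imaged on a CQ1 microscope at 37°C and 5% CO2 after compound addition. CellPathfinder machine-learning gating split cells into Hoechst high-intensity objects or normal cells. Normal cells were split into healthy, pyknosed or fragmented nuclei, and pyknosed cells into mitotic or apoptotic. Tubulin, mitochondrial-mass and membrane-permeability phenotypes are per cents of healthy-nucleus cells.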

[1] = 12 h, 1 µM, compound concentration 1 uM
[2] = 12 h, 10 µM, compound concentration 10 uM
[3] = 24 h, 1 µM, compound concentration 1 uM
[4] = 24 h, 10 µM, compound concentration 10 uM
[5] = 48 h, 1 µM, compound concentration 1 uM
[6] = 48 h, 10 µM, compound concentration 10 uM

In the case of CCn1ccc(Nc2ncc3c(n2)-c2c(nn(C)c2-c2ccc(-c4cnn(C)c4)cc2Cl)CC3)n1, the “Population Apoptotic (%)” value [1] was 31% and 47%, the “Population Fragmented Nuclei (%)” value [1] was 3% and the “Population Healthy Nuclei (%)” value [1] was 87% and 84%. For the same compound, the “Population Hoechst High Intensity Objects (%)” value [1] was 14% and 10%, the “Population Membrane Permeable-Phenotype (%)” value [1] was 1% and 0% and the “Population Mitochondria Different-Phenotype (%)” value [1] was 44% and 42%. The “Population Mitotic Cells (%)” value [1] was 68% and 52%, the “Population Normal (%)” value [1] was 85% and 89% and the “Population Pyknosed Nuclei (%)” value [1] was 8% and 12%. The “Population Tubulin-Different-Phenotype (%)” value [1] was 84% and 81%, the “Total Cell Count” value [1] was 429 and 424 and the “Population Apoptotic (%)” value [2] was 76% and 63%. The “Population Fragmented Nuclei (%)” value [2] was 4% and 9%, the “Population Healthy Nuclei (%)” value [2] was 86% and 80% and the “Population Hoechst High Intensity Objects (%)” value [2] was 11%. The “Population Membrane Permeable-Phenotype (%)” value [2] was 3% and 0%, the “Population Mitochondria Different-Phenotype (%)” value [2] was 58% and 68% and the “Population Mitotic Cells (%)” value [2] was 24% and 36%. The “Population Normal (%)” value [2] was 88%, the “Population Pyknosed Nuclei (%)” value [2] was 8% and 10% and the “Population Tubulin-Different-Phenotype (%)” value [2] was 92% and 94%. The “Total Cell Count” value [2] was 332 and 321, the “Population Apoptotic (%)” value [3] was 26% and 62% and the “Population Fragmented Nuclei (%)” value [3] was 5%. For the same compound, the “Population Healthy Nuclei (%)” value [3] was 87% and 85%, the “Population Hoechst High Intensity Objects (%)” value [3] was 13% and 15% and the “Population Membrane Permeable-Phenotype (%)” value [3] was 1%. The “Population Mitochondria Different-Phenotype (%)” value [3] was 40% and 28%, the “Population Mitotic Cells (%)” value [3] was 73% and 37% and the “Population Normal (%)” value [3] was 86% and 84%. The “Population Pyknosed Nuclei (%)” value [3] was 7% and 9%, the “Population Tubulin-Different-Phenotype (%)” value [3] was 80% and 69% and the “Total Cell Count” value [3] was 473 and 512. For the same compound, the “Population Apoptotic (%)” value [4] was 72% and 81%, the “Population Fragmented Nuclei (%)” value [4] was 4% and 11% and the “Population Healthy Nuclei (%)” value [4] was 89% and 80%. For the same compound, the “Population Hoechst High Intensity Objects (%)” value [4] was 15% and 18%, the “Population Membrane Permeable-Phenotype (%)” value [4] was 0% and 1% and the “Population Mitochondria Different-Phenotype (%)” value [4] was 34% and 45%. The “Population Mitotic Cells (%)” value [4] was 27% and 18%, the “Population Normal (%)” value [4] was 84% and 81% and the “Population Pyknosed Nuclei (%)” value [4] was 5% and 8%. For the same compound, the “Population Tubulin-Different-Phenotype (%)” value [4] was 80%, the “Total Cell Count” value [4] was 438 and 393 and the “Population Apoptotic (%)” value [5] was 52% and 61%. The “Population Fragmented Nuclei (%)” value [5] was 13% and 10%, the “Population Healthy Nuclei (%)” value [5] was 83% and 85% and the “Population Hoechst High Intensity Objects (%)” value [5] was 20%. For the same compound, the “Population Membrane Permeable-Phenotype (%)” value [5] was 4% and 2%, the “Population Mitochondria Different-Phenotype (%)” value [5] was 7% and 12% and the “Population Mitotic Cells (%)” value [5] was 47% and 38%. For the same compound, the “Population Normal (%)” value [5] was 79%, the “Population Pyknosed Nuclei (%)” value [5] was 2% and 3% and the “Population Tubulin-Different-Phenotype (%)” value [5] was 60% and 59%. The “Total Cell Count” value [5] was 930 and 827, the “Population Apoptotic (%)” value [6] was 41% and 52% and the “Population Fragmented Nuclei (%)” value [6] was 11% and 14%. For the same compound, the “Population Healthy Nuclei (%)” value [6] was 85% and 82%, the “Population Hoechst High Intensity Objects (%)” value [6] was 14% and 18% and the “Population Membrane Permeable-Phenotype (%)” value [6] was 2% and 0%. For the same compound, the “Population Mitochondria Different-Phenotype (%)” value [6] was 11% and 15%, the “Population Mitotic Cells (%)” value [6] was 58% and 47% and the “Population Normal (%)” value [6] was 85% and 81%. For the same compound, the “Population Pyknosed Nuclei (%)” value [6] was 2% and 3%, the “Population Tubulin-Different-Phenotype (%)” value [6] was 65% and 63% and the “Total Cell Count” value [6] was 674 and 549.
COc1cc(OC)cc(C(=O)NNC(=O)Nc2cccc3ccccc23)c1 was tested, and the “Population Apoptotic (%)” value [1] was 42% and 53%, the “Population Fragmented Nuclei (%)” value [1] was 2% and 1% and the “Population Healthy Nuclei (%)” value [1] was 86% and 85%. The “Population Hoechst High Intensity Objects (%)” value [1] was 4%, the “Population Membrane Permeable-Phenotype (%)” value [1] was 1% and 2% and the “Population Mitochondria Different-Phenotype (%)” value [1] was 14% and 16%. For the same compound, the “Population Mitotic Cells (%)” value [1] was 57% and 46%, the “Population Normal (%)” value [1] was 95% and the “Population Pyknosed Nuclei (%)” value [1] was 10% and 13%. The “Population Tubulin-Different-Phenotype (%)” value [1] was 43% and 47%, the “Total Cell Count” value [1] was 709 and 572 and the “Population Apoptotic (%)” value [2] was 42% and 34%. The “Population Fragmented Nuclei (%)” value [2] was 3%, the “Population Healthy Nuclei (%)” value [2] was 84% and 83% and the “Population Hoechst High Intensity Objects (%)” value [2] was 6% and 4%. The “Population Membrane Permeable-Phenotype (%)” value [2] was 5% and 4%, the “Population Mitochondria Different-Phenotype (%)” value [2] was 15% and 12% and the “Population Mitotic Cells (%)” value [2] was 57% and 65%. For the same compound, the “Population Normal (%)” value [2] was 93% and 95%, the “Population Pyknosed Nuclei (%)” value [2] was 12% and 13% and the “Population Tubulin-Different-Phenotype (%)” value [2] was 60% and 46%. The “Total Cell Count” value [2] was 571 and 696, the “Population Apoptotic (%)” value [3] was 25% and 34% and the “Population Fragmented Nuclei (%)” value [3] was 3%. For the same compound, the “Population Healthy Nuclei (%)” value [3] was 90% and 89%, the “Population Hoechst High Intensity Objects (%)” value [3] was 8% and 6% and the “Population Membrane Permeable-Phenotype (%)” value [3] was 2%. The “Population Mitochondria Different-Phenotype (%)” value [3] was 4%, the “Population Mitotic Cells (%)” value [3] was 74% and 65% and the “Population Normal (%)” value [3] was 91% and 93%. For the same compound, the “Population Pyknosed Nuclei (%)” value [3] was 5% and 6%, the “Population Tubulin-Different-Phenotype (%)” value [3] was 28% and 29% and the “Total Cell Count” value [3] was 1130 and 899. For the same compound, the “Population Apoptotic (%)” value [4] was 36% and 29%, the “Population Fragmented Nuclei (%)” value [4] was 4% and 6% and the “Population Healthy Nuclei (%)” value [4] was 84% and 86%. For the same compound, the “Population Hoechst High Intensity Objects (%)” value [4] was 6% and 4%, the “Population Membrane Permeable-Phenotype (%)” value [4] was 4% and 3% and the “Population Mitochondria Different-Phenotype (%)” value [4] was 9% and 4%. The “Population Mitotic Cells (%)” value [4] was 63% and 70%, the “Population Normal (%)” value [4] was 93% and 95% and the “Population Pyknosed Nuclei (%)” value [4] was 11% and 6%. The “Population Tubulin-Different-Phenotype (%)” value [4] was 50% and 27%, the “Total Cell Count” value [4] was 700 and 1003 and the “Population Apoptotic (%)” value [5] was 8% and 15%. For the same compound, the “Population Fragmented Nuclei (%)” value [5] was 12% and 9%, the “Population Healthy Nuclei (%)” value [5] was 84% and 87% and the “Population Hoechst High Intensity Objects (%)” value [5] was 9%. The “Population Membrane Permeable-Phenotype (%)” value [5] was 4%, the “Population Mitochondria Different-Phenotype (%)” value [5] was 0% and the “Population Mitotic Cells (%)” value [5] was 91% and 84%. For the same compound, the “Population Normal (%)” value [5] was 91% and 90%, the “Population Pyknosed Nuclei (%)” value [5] was 3% and 2% and the “Population Tubulin-Different-Phenotype (%)” value [5] was 11% and 16%. For the same compound, the “Total Cell Count” value [5] was 2889 and 1933, the “Population Apoptotic (%)” value [6] was 8% and 17% and the “Population Fragmented Nuclei (%)” value [6] was 10% and 12%. For the same compound, the “Population Healthy Nuclei (%)” value [6] was 82% and 84%, the “Population Hoechst High Intensity Objects (%)” value [6] was 6% and 8% and the “Population Membrane Permeable-Phenotype (%)” value [6] was 4% and 5%. For the same compound, the “Population Mitochondria Different-Phenotype (%)” value [6] was 3% and 0%, the “Population Mitotic Cells (%)” value [6] was 91% and 82% and the “Population Normal (%)” value [6] was 93% and 91%. The “Population Pyknosed Nuclei (%)” value [6] was 6% and 3%, the “Population Tubulin-Different-Phenotype (%)” value [6] was 30% and 17% and the “Total Cell Count” value [6] was 1120 and 2017.

From ChEMBL document CHEMBL5303300, “EUbOPEN Chemogenomics Library - Multiplex” (2023)
